According to ChEMBL document CHEMBL4699478, “7-Azaindolequinuclidinones (7-AIQD): A novel class of cannabinoid 1 (CB1) and cannabinoid 2 (CB2) receptor ligands” (Bioorg Med Chem Lett, 2020):
The source made the active and inactive calls. No cut-off for these calls is given here.

Legend:
[1] = biological target: T1, Cannabinoid receptor 2 (Homo sapiens, UniProt P34972); test: Displacement of [3H]CP-55940 from CB2 receptor (unknown origin) by competitive binding assay
[2] = biological target: T2, Cannabinoid receptor 1 (Homo sapiens, UniProt P21554); test: Inverse agonist activity at human CB1 receptor expressed in CHO cell membrane assessed as reduction in GTPgammaS binding at 10 uM by [35S]GTP-gammaS binding assay; assay type: functional, cell membranes
T2 sequence (P21554 whole entry): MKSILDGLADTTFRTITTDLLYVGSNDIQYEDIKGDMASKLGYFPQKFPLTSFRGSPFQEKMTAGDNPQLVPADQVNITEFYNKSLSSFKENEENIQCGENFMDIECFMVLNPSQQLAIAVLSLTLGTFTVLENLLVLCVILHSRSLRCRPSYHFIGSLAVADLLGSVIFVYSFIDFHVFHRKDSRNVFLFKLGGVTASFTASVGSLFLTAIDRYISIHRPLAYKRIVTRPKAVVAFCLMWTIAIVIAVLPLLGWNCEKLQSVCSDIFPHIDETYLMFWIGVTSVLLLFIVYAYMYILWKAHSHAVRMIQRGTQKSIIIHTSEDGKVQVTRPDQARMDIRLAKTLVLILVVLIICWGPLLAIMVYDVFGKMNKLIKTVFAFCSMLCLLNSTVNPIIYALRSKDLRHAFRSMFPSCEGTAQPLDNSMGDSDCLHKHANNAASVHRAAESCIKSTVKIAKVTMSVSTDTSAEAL
In short: (§1)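 [35S]GTPγS binding in CHO-hCB1 membranes (hCB1R) or CHO-hCB2 membranes (hCB2R). A single 10 μM concentration of ligand was tested for change in [35S]GTPγS binding relative to basal. Agonism was read as a rise above basal, inverse agonism as a fall below basal, and neutral activity as no significant change.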

[3] = biological target: T2, Cannabinoid receptor 1; test: Displacement of [3H]CP-55940 from CB1 receptor (unknown origin) by competitive binding assay
[4] = biological target: T2, Cannabinoid receptor 1; test: Displacement of [3H]CP-55940 from CB1 receptor (unknown origin) at 1 uM by competitive binding assay
[5] = species: Homo sapiens; test: Selectivity index, ratio of Ki for CB1 receptor (unknown origin) to Ki for CB2 receptor (unknown origin) by competitive binding assay
[6] = biological target: T1, Cannabinoid receptor 2; test: Displacement of [3H]CP-55940 from CB2 receptor (unknown origin) at 1 uM by competitive binding assay
[7] = biological target: T1, Cannabinoid receptor 2; test: Inverse agonist activity at human CB2 receptor expressed in CHO cell membrane assessed as reduction in GTPgammaS binding at 10 uM by [35S]GTP-gammaS binding assay; assay type: functional, cell membranes; in short: as §1
[8] = biological target: T2, Cannabinoid receptor 1; test: Binding affinity to human CB1 receptor expressed in CHO cell membrane at 10 uM by [35S]GTP-gammaS binding assay; assay type: cell membranes; in short: as §1
[9] = biological target: T1, Cannabinoid receptor 2; test: Binding affinity to human CB2 receptor expressed in CHO cell membrane at 10 uM by [35S]GTP-gammaS binding assay; assay type: cell membranes; in short: as §1
[10] = biological target: T1, Cannabinoid receptor 2; test: Neutral antagonist activity at human CB2 receptor expressed in CHO cell membrane at 10 uM by [35S]GTP-gammaS binding assay; assay type: cell membranes; conditions: filed as antagonist; in short: as §1
[11] = biological target: T1, Cannabinoid receptor 2; test: Agonist activity at human CB2 receptor expressed in CHO cell membrane assessed as increase in GTPgammaS binding at 10 uM by [35S]GTP-gammaS binding assay; assay type: functional, cell membranes; in short: as §1
[12] = biological target: T2, Cannabinoid receptor 1; test: Neutral antagonist activity at human CB1 receptor expressed in CHO cell membrane at 10 uM by [35S]GTP-gammaS binding assay; assay type: cell membranes; conditions: filed as antagonist; in short: as §1
[13] = biological target: T2, Cannabinoid receptor 1; test: Agonist activity at human CB1 receptor expressed in CHO cell membrane assessed as increase in GTPgammaS binding at 10 uM by [35S]GTP-gammaS binding assay; assay type: functional, cell membranes; in short: as §1

T1 sequence (P34972 whole entry): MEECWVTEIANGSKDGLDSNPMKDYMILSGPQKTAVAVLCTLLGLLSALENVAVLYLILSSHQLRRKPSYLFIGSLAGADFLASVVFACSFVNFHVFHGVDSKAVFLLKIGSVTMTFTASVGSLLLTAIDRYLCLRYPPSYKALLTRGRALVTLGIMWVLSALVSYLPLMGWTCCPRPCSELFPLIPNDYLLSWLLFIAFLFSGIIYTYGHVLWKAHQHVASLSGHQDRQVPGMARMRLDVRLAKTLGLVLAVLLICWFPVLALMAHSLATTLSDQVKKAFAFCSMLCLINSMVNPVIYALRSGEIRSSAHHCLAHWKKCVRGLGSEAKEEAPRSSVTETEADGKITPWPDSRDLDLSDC

| Compound | Ki [1] [µM] | Ki [3] [µM] | Ratio Ki [5] | inhibition [4] [%] | inhibition [6] [%] | also measured |
| --- | --- | --- | --- | --- | --- | --- |
| O=C1/C(=C/c2cn(Cc3ccc(Cl)cc3)c3ncccc23)N2CCC1CC2 | 0.115 | 0.704 | 6.1 | – | – | Activity ([2]; filed as inverse agonist): Active; inhibition ([4]; filed as inverse agonist): 68.9%; inhibition ([6]; filed as inverse agonist): 74.8%; Activity ([7]; filed as inverse agonist): Active |
| O=C1/C(=C/c2cn(Cc3ccc(F)cc3)c3ncccc23)N2CCC1CC2 | 0.0237 | 0.218 | 9.2 | 87.6 | 100 | Activity [8]: Active; Activity [9]: Active |
| O=C1/C(=C/c2cn(CCN3CCCC3)c3ncccc23)N2CCC1CC2 | – | – | – | 39.4 | 56.6 | – |
| OC1/C(=C/c2cn(Cc3ccccc3)c3ncccc23)N2CCC1CC2 (racemic) | – | – | – | 0 | 0 | – |
| Cc1c(C(=O)NN2CCCCC2)nn(-c2ccc(Cl)cc2Cl)c1-c1ccc(I)cc1 | – | – | – | – | – | Activity ([2]; filed as inverse agonist): Active |
| O=C1/C(=C/c2cn(CCN3CCOCC3)c3ncccc23)N2CCC1CC2 | – | – | – | 0 | 7.92 | – |
| O=C1/C(=C/c2cn(Cc3cccc(C(F)(F)F)c3)c3ncccc23)N2CCC1CC2 | – | – | – | 42.5 | 56.7 | – |
| O=C1/C(=C/c2cn(Cc3ccccc3)c3ncccc23)N2CCC1CC2 | 0.11 | 2.9 | 26.3 | 15.1 | – | Activity [10]: Active; Activity [2]: inactive; inhibition ([6]; filed as antagonist): 79.9%; Activity [11]: inactive; Activity [7]: inactive; Activity [12]: Active; Activity [13]: inactive |
| O=C1/C(=C/c2cn(Cc3ccc(Br)cc3)c3ncccc23)N2CCC1CC2 | 0.625 | 1.11 | 1.8 | – | – | Activity [10]: Active; Activity ([2]; filed as inverse agonist): Active; inhibition ([4]; filed as inverse agonist): 74.2%; inhibition ([6]; filed as antagonist): 67.6% |
| COc1ccc(Cn2cc(/C=C3/C(=O)C4CCN3CC4)c3cccnc32)cc1 | – | – | – | 22.4 | 27.5 | – |
| N#Cc1ccc(Cn2cc(/C=C3/C(=O)C4CCN3CC4)c3cccnc32)cc1 | – | – | – | 55.7 | 64.1 | – |
| OC1/C(=C/c2cn(Cc3ccc(Cl)cc3)c3ncccc23)N2CCC1CC2 (racemic) | – | – | – | 58.2 | 58.5 | – |
| COc1ccc(C(=O)c2c(C)n(CCN3CCOCC3)c3cc(I)ccc23)cc1 | – | – | – | – | – | Activity ([7]; filed as inverse agonist): Active |
